# Only some compounds are listed: those with a hit (about 3% of all), similar ones and a draw of the others.
# esBAF inh: SWI/SNF esBAF complex inhibition; mouse ES cells, Bmi1-luciferase knock-in reporter, 24 h; 100% = twice the neutral-well signal; AID 602393; reporter increase, % at 12.5 µM; 350,000 compounds, 2% hits; in the data active = activation above about 40%; inconclusive = no clear call, values can overlap the other calls;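 also: 0% = median of the plate's neutral control wells and 100% = double that signal; a rise in the Bmi1 reporter signal indicates esBAF inhibition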
# Xi reactivation: X-chromosome reactivation activator; XiGFP mouse fibroblasts, % GFP-positive cells imaging, 3 d; cells co-treated with 5-aza-dC sensitizer; scaled so ellipticine positive control = 100%; activation, % at 7.58 µM; 360,000 compounds, 0.055% hits; AID 743238;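 active = mean normalized replicate activation at least 10% and every replicate at or above 10%; inconclusive = only one of the two criteria met; inactive = mean below 10% and not all replicates reach 10%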;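 also: 0% = median of on-plate neutral control wells and 100% = ellipticine 6 µM median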
#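 Assay system – SV40-immortalized XiGFP fibroblast cells, line 68-5-11 · Buffer or medium – DMEM supplemented with 5-aza-dC as sensitizing agent · Dosing – one concentration, pinned · Benchmarks – positive control ellipticine, 6 µM final · Times – 3 days compound exposure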
# NSD2 HMT inh: NSD2 (human) methyltransferase inhibition; O96028; NSD2 peptide methylation, AlphaScreen, 120 min; inhibition, % at 12.5 µM; 310,000 compounds, 0.54% hits; in the data active = inhibition above about 50%
# Target sequence (O96028 whole entry, looked up): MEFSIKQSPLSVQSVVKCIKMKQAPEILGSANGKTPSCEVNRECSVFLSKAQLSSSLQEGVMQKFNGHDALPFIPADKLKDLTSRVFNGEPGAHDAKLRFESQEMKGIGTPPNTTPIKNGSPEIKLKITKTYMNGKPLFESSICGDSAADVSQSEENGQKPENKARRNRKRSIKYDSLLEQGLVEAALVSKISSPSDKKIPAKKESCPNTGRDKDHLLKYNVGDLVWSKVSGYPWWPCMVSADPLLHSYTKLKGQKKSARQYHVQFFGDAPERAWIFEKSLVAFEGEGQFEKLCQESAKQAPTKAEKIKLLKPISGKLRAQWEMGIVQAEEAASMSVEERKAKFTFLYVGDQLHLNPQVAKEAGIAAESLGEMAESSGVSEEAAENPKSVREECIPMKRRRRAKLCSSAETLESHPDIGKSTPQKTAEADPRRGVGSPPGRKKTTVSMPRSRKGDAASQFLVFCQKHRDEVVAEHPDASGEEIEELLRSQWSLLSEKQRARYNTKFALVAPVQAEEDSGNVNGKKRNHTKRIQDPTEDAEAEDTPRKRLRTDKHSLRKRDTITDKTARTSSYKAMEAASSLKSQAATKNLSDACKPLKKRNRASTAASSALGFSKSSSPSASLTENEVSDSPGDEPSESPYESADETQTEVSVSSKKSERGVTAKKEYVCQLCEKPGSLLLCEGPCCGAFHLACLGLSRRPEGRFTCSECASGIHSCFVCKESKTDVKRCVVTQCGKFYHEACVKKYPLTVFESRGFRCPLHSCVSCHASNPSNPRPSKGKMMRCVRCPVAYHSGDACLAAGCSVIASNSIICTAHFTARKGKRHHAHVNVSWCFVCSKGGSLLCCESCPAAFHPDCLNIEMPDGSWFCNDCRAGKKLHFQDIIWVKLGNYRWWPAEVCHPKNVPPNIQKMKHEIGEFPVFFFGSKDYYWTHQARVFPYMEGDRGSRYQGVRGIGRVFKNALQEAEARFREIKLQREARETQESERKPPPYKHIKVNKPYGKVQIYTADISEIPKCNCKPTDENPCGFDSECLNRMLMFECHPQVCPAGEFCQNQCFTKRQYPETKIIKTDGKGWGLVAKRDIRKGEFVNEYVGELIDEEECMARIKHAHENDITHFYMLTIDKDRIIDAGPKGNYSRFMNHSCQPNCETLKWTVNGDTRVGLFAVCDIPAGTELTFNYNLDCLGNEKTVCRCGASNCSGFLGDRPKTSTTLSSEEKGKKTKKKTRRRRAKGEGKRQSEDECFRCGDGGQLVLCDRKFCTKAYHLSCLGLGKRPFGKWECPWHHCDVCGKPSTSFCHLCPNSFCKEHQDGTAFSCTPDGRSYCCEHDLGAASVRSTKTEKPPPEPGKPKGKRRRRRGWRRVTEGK
# Wnt bcat act: Wnt/beta-catenin pathway activation; Wnt/beta-catenin reporter cell assay, activator, plate reader; activation, % at 9.35 µM; 300,000 compounds, 1.2% hits; AID 743398; in the data active = activation above about 30%, passing the limit was not always enough; inconclusive = no clear call, values can overlap the other calls;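 also: 0% = neutral control wells and 100% = positive control wells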
# MITF act: activators of MITF-driven TRPM1 promoter activity in SK-MEL-5 cells; SK-MEL-5 TRPM1-promoter luciferase, 24 h; % of positive control, neutral wells = 0; activation, % at 12.5 µM; 300,000 compounds, 0.75% hits;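 active = mean activation of at least 80% with every replicate also reaching 80%; inconclusive = mean reaches 80% but some replicate falls short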;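 also: 0% = neutral control wells and 100% = parthenolide positive control wells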
# CASP6 VEID inh: inhibitors of human caspase-6; P55212; purified caspase-6, Z-VEID-R110 cleavage fluorescence; inhibition, % at 12.5 µM; 350,000 compounds, 0.53% hits;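 active = mean inhibition across replicates at least about 35%, with every replicate also reaching that limit, limit read from the data; inconclusive = only one of the two criteria met; inactive = neither criterion met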;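 also: 0% = median of neutral control wells and 100% = no fluorescence left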
# Numbers without * were called inactive; ? = inconclusive; . = no result shown.
SMILES,esBAF inh,Xi reactivation,NSD2 HMT inh,Wnt bcat act,MITF act,CASP6 VEID inh
NC(=NCc1ccco1)NC(=O)c1ccc(Cl)cc1,49*,0,5,3,92*,0
CC(=NO)c1ccc2c(c1)Cc1cc([N+](=O)[O-])ccc1-2,.,0,-2,-3,-3,1
CC(C)OC(=O)CC(=O)CSc1nc2c(cc1C#N)CCCCC2,.,.,-10,.,43,.
Oc1ccc(-c2csc(-c3ccccc3)n2)cc1O,60*,.,18,7,6,7
CCCC(=O)N1CCN(c2nc3ccccc3s2)CC1,-4,0,-2,0,96*,2
CC(=O)N(C)C[C@H]1Oc2ncc(-c3ccccc3F)cc2C(=O)N([C@@H](C)CO)C[C@@H]1C,0,-1,.,.,.,0
COc1ccc(-c2ccc(OC)cc2)cc1,54*,.,-1,.,?,.
O=C(CC1CC1)N1CC[C@H]2[C@H](CO)Nc3ccc(-c4ccccc4)cc3[C@H]21,2,0,.,.,.,1
CC(=O)NS(=O)(=O)c1ccc(NC(=O)/C=C/c2ccco2)cc1,.,0,36,4,20,28
CCCC(=O)N1CC2(CN[C@@H](CO)c3c2c2ccc(OC)cc2n3C)C1,.,0,.,.,.,.
CC1(C)CN=c2s/c(=C\c3ccc(Cl)cc3)c(=O)n2C1,13,0,-12,-1,117*,7
CCC(=O)N1[C@@H]2c3cccc(=O)n3C[C@@H]2[C@@H](CO)[C@@H]1C(=O)NC1CCCC1,.,0,.,.,.,0
CCn1ccnc1CN(C)C(=O)c1cc(COc2c(F)cccc2F)on1,-1,0,-1,-5,-10,-1
Cc1cc(C(=O)NNC(=O)/C=C/c2ccco2)c(C)o1,-4,1,12,-1,-3,52*
CCOc1ccc2oc(C(=O)Nc3nccs3)c(C)c2c1,6,0,-1,69*,30,5
C[C@H](O)C#Cc1cnc2c(c1)C(=O)N([C@H](C)CO)C[C@H](C)[C@@H](CN(C)CC1CCCCC1)O2,-5,0,.,.,.,3
COc1ccc(C(CNC(=O)c2ccco2)N2CCOCC2)cc1 (stereo not drawn),-5,0,-1,-1,13,-1
CN(C)c1ccc2c(c1)[C@@H]1C[C@H](CC(=O)NCC3CC3)O[C@@H](CO)[C@@H]1O2,0,0,.,.,.,-2
CNC[C@@H]1Oc2ccc(N)cc2C(=O)N(C)C[C@@H]1C,.,0,.,.,.,.
CN(C)c1cccc(C(=O)NN2C(=O)NC3(CCCCC3)C2=O)c1,43*,0,-1,12,18,0
O=C(OCc1ccccc1)N1CCCC2CC1c1ccccc12 (stereo not drawn),-2,0,.,2,.,54*
O=C(COC(=O)c1ccc(O)cc1O)c1ccc2c(c1)OCO2,63*,0,0,44*,45,1
Cc1ccc(-n2nnc(-c3nccn3C)n2)cc1,-58,0,.,6,-2,-3
Cc1ccc2oc(-c3ccccc3C(=O)O)cc(=O)c2c1,2,.,24,-1,.,.
Cc1ncoc1C(=O)Nc1ncc([N+](=O)[O-])s1,.,0,7,37*,10,15
SMILES,esBAF inh,Xi reactivation,NSD2 HMT inh,Wnt bcat act,MITF act,CASP6 VEID inh
CCOC(=O)N1CCC(N2CCCC(C(=O)c3cc(F)ccc3OC)C2)CC1 (stereo not drawn),.,0,1,50*,-9,-1
COc1ccc2c3c([nH]c2c1)[C@@H](CO)N(Cc1nccs1)CC31CN(C(=O)C2CCOCC2)C1,.,0,.,.,.,.
N#C/C(=C/c1ccc(N2CCCCCC2)o1)c1cccc(F)c1,30,.,1,.,86*,.
CCOC(=O)c1ccc(N=NN(C)C)cc1,.,0,-5,1,99*,2
Cc1ccccc1/C=C/c1nc2ccccc2c(=O)[nH]1,21,0,2,39*,40,-1
O=C(COC(=O)CC1CCCC1)Nc1cc2c(cc1Cl)C(=O)c1ccccc1C2=O,50*,.,0,39*,29,.
C[C@@H]1CN([C@H](C)CO)C(=O)c2cc(NS(=O)(=O)c3cccs3)ccc2O[C@H]1CN(C)C(=O)Nc1ccccc1,0,-1,.,.,.,2
COc1ccc(NC(=S)c2ccncc2)cc1,.,0,-2,9,-7,.
CCn1c2ccccc2c2cc(NC(=O)C(=O)N3CCOCC3)ccc21,71*,0,0,-1,70,.
O=C(c1cccc(-c2nnc(-c3ccccc3)o2)c1)N1CCCCC1,72*,.,-4,.,51,.
O=C(COC(=O)c1c[nH]c2ccccc12)NC1CCCC1,16,0,2,4,-4,2
COc1ccccc1NC(=O)N[C@H]1CC[C@H](CCn2cc(-c3ccccc3OC)nn2)O[C@@H]1CO,2,0,.,.,.,-3
Cc1ccc(F)c(CNC(=O)C2(C)CCCN2C(=O)C(C)C)c1F (stereo not drawn),-5,0,-2,36*,.,-4
O=C1c2ccccc2NC2(CCCC2)N1O,-3,.,-1,.,-4,.
O=C(Nc1ccccc1F)N1C[C@@H]2[C@H](c3ccccc31)[C@@H](CO)N2C(=O)c1ccccc1F,29,0,.,.,.,-1
CCCCN1C(=O)c2cccc3cc(O)cc(c23)C1=O,.,0,-12,61*,.,-3
Cc1nnc(NC(=O)c2ccc3ccccc3n2)s1,43*,0,49,13,49,0
COCC(=O)Nc1ccc2c(c1)C(=O)N(C)C[C@H](OC)[C@H](C)CN(C(=O)C1CCCC1)[C@H](C)CO2,1,0,.,.,.,.
CN1CCN(C(=O)C[C@H]2C[C@@H]3c4cc(NC(=O)CC5CC5)ccc4O[C@@H]3[C@@H](CO)O2)CC1,-4,0,.,.,.,-3
C=C(C)C(=O)Nc1ccc2c(c1)OCCOCCOCCO2,.,0,.,8,.,53*
Cc1ccc(NCCC(=O)c2cccs2)cc1Cl,55*,.,-8,19,29,.
COc1cccc(C#Cc2ccc3c(c2)[C@H]2[C@H](CCN2C(=O)c2ccc4c(c2)OCO4)[C@H](CO)N3)c1,.,.,.,.,.,3
CN(C)c1ccc2c(c1)[C@@H]1C[C@@H](CC(=O)NCc3ccccc3F)O[C@@H](CO)[C@@H]1O2,-6,0,.,.,.,.
O=C(O)c1cccc(-c2ccc(/C=c3/sc4nc5ccccc5n4c3=O)o2)c1,12,0,31,1,21,37*
CC(C)NC(=O)N(C)C[C@@H]1Oc2ncccc2C(=O)N(C)C[C@H]1C,.,0,.,.,.,.
N/C(=N\OC(=O)c1ccccc1F)c1cccc([N+](=O)[O-])c1,?,0,-2,13,.,-2

# Compound activity (PubChem BioAssay)
